In brackets after ≈: the same amount, converted by molar mass.
Tests used:
[1] = Kinetic solubility of the compound in pION buffer at pH 7.4 measured after 18 hrs; format: physicochemical; settings: read-out: Kinetic_solubility
[2] = Oral bioavailability in Sprague-Dawley rat at 2 mg/kg; format: ADME, organism-based; settings: in vivo
Procedure, shortened: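 Male animals, n = 3 per species: C57BL/6J mouse at 2.2 mg/kg IV and 2.7 mg/kg PO; Sprague–Dawley rat at 1 mg/kg IV and 2 mg/kg PO; Beagle dog at 1.8 mg/kg IV and 5.3 mg/kg PO. Plasma clearance, Vss, IV half-life and oral %F were derived from the plasma profiles.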

[3] = target: Diacylglycerol O-acyltransferase 1 (Homo sapiens) (UniProt O75907); assay: Inhibition of recombinant human DGAT1 expressed in baculovirus infected Sf9 insect microsomal membranes at 10 uM using C10-DAG and C10-CoA as substrate pretreated for 15 mins followed by substrate addition measured after 60 mins by CPM dye based fluorescence assay relative to control
Sequence of Diacylglycerol O-acyltransferase 1 (Homo sapiens) (O75907 whole entry): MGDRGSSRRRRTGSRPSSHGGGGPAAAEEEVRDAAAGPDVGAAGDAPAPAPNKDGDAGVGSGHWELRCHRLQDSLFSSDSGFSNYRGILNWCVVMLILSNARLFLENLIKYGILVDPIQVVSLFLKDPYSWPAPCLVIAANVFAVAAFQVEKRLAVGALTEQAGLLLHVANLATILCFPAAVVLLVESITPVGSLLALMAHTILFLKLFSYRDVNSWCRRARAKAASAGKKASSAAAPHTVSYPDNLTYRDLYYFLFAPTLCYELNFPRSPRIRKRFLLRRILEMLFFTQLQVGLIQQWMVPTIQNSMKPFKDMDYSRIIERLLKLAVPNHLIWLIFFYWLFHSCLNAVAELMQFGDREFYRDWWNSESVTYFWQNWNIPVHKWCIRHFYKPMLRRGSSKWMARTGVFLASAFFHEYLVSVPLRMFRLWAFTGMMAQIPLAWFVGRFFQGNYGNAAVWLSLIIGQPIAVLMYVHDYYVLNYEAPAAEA

[4] = target: T1, Diacylglycerol O-acyltransferase 1 (Mus musculus) (UniProt Q9Z2A7); assay: Inhibition of DGAT1 in mouse C2C12 cells at 300 nM using [14C] oleic acid as substrate measured after 20 mins by phosphorimaging method relative to control; format: cell-based
T1 sequence (whole entry): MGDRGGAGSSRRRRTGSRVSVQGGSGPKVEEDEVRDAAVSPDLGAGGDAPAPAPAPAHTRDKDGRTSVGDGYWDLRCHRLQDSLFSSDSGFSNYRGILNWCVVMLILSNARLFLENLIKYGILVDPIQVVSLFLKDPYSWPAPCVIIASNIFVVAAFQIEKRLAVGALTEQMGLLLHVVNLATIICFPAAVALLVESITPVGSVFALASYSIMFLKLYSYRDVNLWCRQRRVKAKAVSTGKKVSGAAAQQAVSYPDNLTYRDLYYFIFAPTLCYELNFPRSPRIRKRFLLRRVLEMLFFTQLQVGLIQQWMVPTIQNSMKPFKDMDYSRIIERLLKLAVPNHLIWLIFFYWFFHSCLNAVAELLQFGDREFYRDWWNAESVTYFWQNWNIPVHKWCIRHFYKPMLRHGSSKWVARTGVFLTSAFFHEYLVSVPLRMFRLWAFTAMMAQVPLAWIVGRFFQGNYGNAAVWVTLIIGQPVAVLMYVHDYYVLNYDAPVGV

Row | solubility kinetic at 18 h [1] [µg/mL] | SMILES | other results
1 | 56 (≈ 98.9 µM) | O=C(O)C[C@]1(CC(F)(F)F)CCc2cc(-c3cnc(NC(=O)Nc4cccc(C(F)(F)F)c4)cn3)ccc2C1=O | bioavailability [2]: 25%
2 | 101 (≈ 212 µM) | CCC1(CC(=O)O)CCc2cc(-c3ccc(NC(=O)Nc4cccc(Cl)c4)cc3)ccc2C1=O (stereo not drawn) | –
3 | 75 (≈ 162 µM) | CC1(CC(=O)O)CCc2cc(-c3ccc(NC(=O)Nc4cccc(Cl)c4)cc3)ccc2C1=O (stereo not drawn) | –
4 | 125 (≈ 244 µM) | CC[C@@]1(CC(=O)O)CCc2cc(-c3ccc(NC(=O)Nc4ccc(F)c(F)c4)cc3Cl)ccc2C1=O | bioavailability [2]: 51%
5 | 30 (≈ 60.4 µM) | O=C(O)CC1(CC(F)(F)F)CCc2cc(-c3ccc(NC(=O)Nc4ccccc4)cc3)ccc2C1=O (stereo not drawn) | –
6 | 31 (≈ 71.7 µM) | O=C(O)CC1(F)CCc2cc(-c3ccc(NC(=O)Nc4ccccc4)cc3)ccc2C1=O (stereo not drawn) | inhibition [3]: 84%
7 | 100 (≈ 210 µM) | CCC1(CC(=O)O)CCc2cc(-c3ccc(NC(=O)Nc4ccc(Cl)cc4)cc3)ccc2C1=O (racemic) | inhibition [4]: 72%
8 | 36 (≈ 78.9 µM) | CCC1(CC(=O)O)CCc2cc(-c3ccc(NC(=O)Nc4ccc(C)cc4)cc3)ccc2C1=O (stereo not drawn) | –
9 | 6 (≈ 13.1 µM) | CCC1(CC(=O)O)CCc2cc(-c3ccc(NC(=O)Nc4cccc(C)c4)cc3)ccc2C1=O (stereo not drawn) | –
10 | 0.4 (≈ 0.839 µM) | CC[C@]1(CC(=O)O)CCc2cc(-c3ccc(NC(=O)Nc4ccc(Cl)cc4)cc3)ccc2C1=O | –
11 | 54 (≈ 126 µM) | CC1(CC(=O)O)CCc2cc(-c3ccc(NC(=O)Nc4ccccc4)cc3)ccc2C1=O (stereo not drawn) | –
12 | 103 (≈ 233 µM) | Cc1cccc(NC(=O)Nc2ccc(-c3ccc4c(c3)CCC(C)(CC(=O)O)C4=O)cc2)c1 (stereo not drawn) | –
13 | 74 (≈ 162 µM) | CCCC1(CC(=O)O)CCc2cc(-c3ccc(NC(=O)Nc4ccccc4)cc3)ccc2C1=O (stereo not drawn) | –
14 | 34 (≈ 76.8 µM) | CCC1(CC(=O)O)CCc2cc(-c3ccc(NC(=O)Nc4ccccc4)cc3)ccc2C1=O (stereo not drawn) | –

Source: ChEMBL document CHEMBL4138301, “Discovery of Tetralones as Potent and Selective Inhibitors of Acyl-CoA:Diacylglycerol Acyltransferase 1” (ACS Med Chem Lett, 2018)
